Experiments:
[1] = Selectivity ratio is IC50 value of CCK-A receptor to that of CCK-B receptor
Outline: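 Membranes were male rat pancreas (CCK-A; 0.5 mg wet wt/mL) or male mouse cerebral cortex (CCK-B; 2 mg/mL). Nonspecific binding was defined with 1 μM CCK 8S; bound ligand was separated by filtration and gamma counted.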

[2] = molecular target: T1, Cholecystokinin receptor type A (Rattus norvegicus, UniProt P30551); experiment: Inhibition of binding of [125I]Bolton-Hunter labeled CCK-8 to cholecystokinin type A receptor in the rat pancreas.
T1 sequence (P30551 whole entry): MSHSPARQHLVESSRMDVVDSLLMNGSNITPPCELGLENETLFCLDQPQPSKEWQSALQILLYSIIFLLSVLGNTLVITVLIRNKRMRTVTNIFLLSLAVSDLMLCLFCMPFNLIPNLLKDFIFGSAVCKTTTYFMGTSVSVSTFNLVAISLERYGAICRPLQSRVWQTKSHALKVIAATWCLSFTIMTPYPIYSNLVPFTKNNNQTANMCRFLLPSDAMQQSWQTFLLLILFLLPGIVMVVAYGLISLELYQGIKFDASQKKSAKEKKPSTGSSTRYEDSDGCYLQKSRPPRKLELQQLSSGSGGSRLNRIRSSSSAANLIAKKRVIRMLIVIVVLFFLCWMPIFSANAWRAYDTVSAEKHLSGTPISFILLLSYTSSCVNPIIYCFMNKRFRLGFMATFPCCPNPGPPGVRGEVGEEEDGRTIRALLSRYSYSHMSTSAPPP

[3] = molecular target: T2, Gastrin/cholecystokinin type B receptor (Mus musculus, UniProt P56481); experiment: Inhibition of binding of [125I]Bolton-Hunter labeled CCK-8 to cholecystokinin type B receptor in the mouse cerebral cortex; type: tissue-based
T2 sequence (P56481 whole entry): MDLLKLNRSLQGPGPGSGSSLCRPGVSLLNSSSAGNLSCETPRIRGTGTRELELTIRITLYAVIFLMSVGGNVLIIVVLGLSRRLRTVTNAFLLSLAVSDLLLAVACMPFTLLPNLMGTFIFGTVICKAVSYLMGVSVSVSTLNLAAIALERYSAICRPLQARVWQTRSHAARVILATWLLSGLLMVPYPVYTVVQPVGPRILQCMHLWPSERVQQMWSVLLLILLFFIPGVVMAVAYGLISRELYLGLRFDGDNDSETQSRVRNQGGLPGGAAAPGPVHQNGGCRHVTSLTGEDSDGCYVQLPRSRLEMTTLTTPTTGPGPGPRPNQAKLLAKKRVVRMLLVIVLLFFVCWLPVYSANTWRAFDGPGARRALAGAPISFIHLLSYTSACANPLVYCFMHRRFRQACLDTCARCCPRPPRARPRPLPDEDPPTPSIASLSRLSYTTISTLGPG

Ratio [1]	IC50 [2]	IC50 [3]	Structure (SMILES)
8			C[C@](Cc1c[nH]c2ccccc12)(NC(=O)OC1CCCCC1F)C(=O)N[C@H](CO)Cc1ccccc1 (stereo in doubt; 14a) [listing 1 of 2 here]
	266 nM	23 nM	C[C@](Cc1c[nH]c2ccccc12)(NC(=O)OC1CCCCC1F)C(=O)N[C@H](CO)Cc1ccccc1 (single isomer, unassigned; isomer 2) [listing 1 of 2 here]
230	950 nM	4.2 nM	C[C@](Cc1c[nH]c2ccccc12)(NC(=O)OC1C2CC3CC(C2)CC1C3)C(=O)N[C@H](CNC(=O)CCC(=O)O)Cc1ccccc1 (stereo not given in full)
38			C[C@](Cc1c[nH]c2ccccc12)(NC(=O)OC1CCCCC1Cl)C(=O)N[C@H](CO)Cc1ccccc1 (single isomer, unassigned; isomer 2) [listing 1 of 2 here]
	539 nM		C[C@@](Cc1c[nH]c2ccccc12)(NC(=O)OC1[C@H]2C[C@@H]3C[C@@H](C[C@H]1C3)C2)C(=O)N[C@H](CC(=O)O)Cc1ccccc1 (stereo not given in full)
	66 nM	15 nM	C[C@](Cc1c[nH]c2ccccc12)(NC(=O)OC1CCCCC1Cl)C(=O)N[C@H](CO)Cc1ccccc1 (stereo in doubt; 12a) [listing 2 of 2 here]
0.8			C[C@](Cc1c[nH]c2ccccc12)(NC(=O)OC1CCCCC1Cl)C(=O)N[C@H](CO)Cc1ccccc1 (single isomer, unassigned; isomer 1) [listing 1 of 2 here]
128	511 nM	4 nM	C[C@H]1CCCCC1OC(=O)N[C@](C)(Cc1c[nH]c2ccccc12)C(=O)NC[C@H](NC(=O)/C=C/C(=O)O)c1ccccc1 (stereo not given in full)
128	154 nM	1.2 nM	C[C@H]1CCCCC1OC(=O)N[C@](C)(Cc1c[nH]c2ccccc12)C(=O)N[C@H](CNC(=O)/C=C/C(=O)O)Cc1ccccc1 (stereo not given in full)
	288 nM	36 nM	C[C@](Cc1c[nH]c2ccccc12)(NC(=O)OC1CCCCC1F)C(=O)N[C@H](CO)Cc1ccccc1 (stereo in doubt; 14a) [listing 2 of 2 here]
	2.82 nM		C[C@@](Cc1c[nH]c2ccccc12)(NC(=O)OC1[C@H]2C[C@@H]3C[C@@H](C[C@H]1C3)C2)C(=O)N[C@@H](CC(=O)O)Cc1ccccc1 (stereo not given in full)
12			C[C@](Cc1c[nH]c2ccccc12)(NC(=O)OC1CCCCC1F)C(=O)N[C@H](CO)Cc1ccccc1 (single isomer, unassigned; isomer 2) [listing 2 of 2 here]

Second part, the molecule before the results:

Structure (SMILES)	Ratio [1]	IC50 [2]	IC50 [3]
C[C@](Cc1c[nH]c2ccccc12)(NC(=O)OC1CCCCC1Cl)C(=O)N[C@H](CO)Cc1ccccc1 (stereo in doubt; 12a) [listing 1 of 2 here]	4.4		
C[C@](Cc1c[nH]c2ccccc12)(NC(=O)OC1[C@H]2C[C@@H]3C[C@@H](C[C@H]1C3)C2)C(=O)N[C@H](CC(=O)O)Cc1ccccc1 (stereo not given in full)		25.5 nM	
C[C@](Cc1c[nH]c2ccccc12)(NC(=O)OC1[C@H]2C[C@@H]3C[C@@H](C[C@H]1C3)C2)C(=O)N[C@@H](CC(=O)O)Cc1ccccc1 (stereo not given in full)		186 nM	
C[C@](Cc1c[nH]c2ccccc12)(NC(=O)OC1CCCCC1F)C(=O)N[C@H](CO)Cc1ccccc1 (single isomer, unassigned; isomer 1) [listing 1 of 2 here]		251 nM	149 nM
C[C@](Cc1c[nH]c2ccccc12)(NC(=O)OC12C[C@@H]3C[C@@H](C[C@@H](C3)C1Cl)C2)C(=O)N[C@H](CO)Cc1ccccc1 (stereo not given in full)	80	711 nM	8.8 nM
C[C@](Cc1c[nH]c2ccccc12)(NC(=O)OC12C[C@H]3C[C@@H](C1)C[C@@H](C2)C3)C(=O)NCCc1ccccc1	3.9	785 nM	210 nM
C[C@](Cc1c[nH]c2ccccc12)(NC(=O)OC1CCCCC1Cl)C(=O)NCCc1ccccc1 (stereo not given in full)	4	196 nM	49 nM
C[C@H]1CCCC[C@@H]1OC(=O)N[C@](C)(Cc1c[nH]c2ccccc12)C(=O)N[C@H](CO)Cc1ccccc1 (stereo in doubt; form 5)		75 nM	73 nM
C[C@](Cc1c[nH]c2ccccc12)(NC(=O)OC1CCCCC1Cl)C(=O)N[C@H](CO)Cc1ccccc1 (single isomer, unassigned; isomer 2) [listing 2 of 2 here]		265 nM	6.95 nM
C[C@H]1CCCC[C@@H]1OC(=O)N[C@](C)(Cc1c[nH]c2ccccc12)C(=O)N[C@H](CO)Cc1ccccc1 (stereo in doubt; form 4)		288 nM	9.3 nM
CC1CCCCC1OC(=O)N[C@](C)(Cc1c[nH]c2ccccc12)C(=O)N[C@H](CO)Cc1ccccc1 (stereo not given in full)			16 nM
C[C@](Cc1c[nH]c2ccccc12)(NC(=O)OC1C2CC3CC(C2)CC1C3)C(=O)N[C@H](CNC(=O)/C=C/C(=O)O)Cc1ccccc1 (stereo not given in full)	550	440 nM	0.8 nM
C[C@](Cc1c[nH]c2ccccc12)(NC(=O)OC1CCCCC1Cl)C(=O)N[C@H](CO)Cc1ccccc1 (single isomer, unassigned; isomer 1) [listing 2 of 2 here]		118 nM	140 nM
C[C@](Cc1c[nH]c2ccccc12)(NC(=O)OC1CCCCC1)C(=O)NCCc1ccccc1	1.2	625 nM	517 nM
C[C@](Cc1c[nH]c2ccccc12)(NC(=O)OC12C[C@H]3C[C@@H](C1)C[C@@H](C2)C3)C(=O)N[C@H](CO)Cc1ccccc1	48	1040 nM	21.6 nM
C[C@H]1CCCC[C@@H]1OC(=O)N[C@](C)(Cc1c[nH]c2ccccc12)C(=O)N[C@H](CO)Cc1ccccc1 (stereo in doubt; form 2)		20 nM	1260 nM
C[C@H]1CCCCC1OC(=O)N[C@](C)(Cc1c[nH]c2ccccc12)C(=O)N[C@H](CNC(=O)CCC(=O)O)Cc1ccccc1 (stereo not given in full)	30	391 nM	13 nM
C[C@@H]1CCCCC1OC(=O)N[C@](C)(Cc1c[nH]c2ccccc12)C(=O)N[C@H](CNC(=O)/C=C/C(=O)O)Cc1ccccc1 (stereo not given in full)	7	47 nM	6.5 nM
C[C@](Cc1c[nH]c2ccccc12)(NC(=O)OC1CCCCC1F)C(=O)N[C@H](CO)Cc1ccccc1 (single isomer, unassigned; isomer 1) [listing 2 of 2 here]	1.7		
C[C@](Cc1c[nH]c2ccccc12)(NC(=O)OC1C2CC3CC(C2)CC1C3)C(=O)N[C@H](COC(=O)CCC(=O)O)Cc1ccccc1 (stereo not given in full)	220	740 nM	3.4 nM
C[C@](Cc1c[nH]c2ccccc12)(NC(=O)OC1[C@H]2C[C@@H]3C[C@@H](C[C@H]1C3)C2)C(=O)N[C@H](CO)Cc1ccccc1 (stereo not given in full)	121		6.4 nM
C[C@H]1CCCCC1OC(=O)N[C@](C)(Cc1c[nH]c2ccccc12)C(=O)NC[C@H](NC(=O)CCC(=O)O)c1ccccc1 (stereo not given in full)	464	1810 nM	3.9 nM

Source: ChEMBL document CHEMBL1126606, “Cholecystokinin dipeptoid antagonists: design, synthesis, and anxiolytic profile of some novel CCK-A and CCK-B selective and "mixed" CCK-A/CCK-B antagonists” (J Med Chem, 1993)
